Format in all cases: functional
Test [1] concerns Mycobacterium tuberculosis. Briefly: Antimicrobial activity against Mycobacterium tuberculosis H37Rv ATCC 27294 after 7 days by resazurin assay. As to conditions: H37Rv ATCC 27294, 168 h. Summed up:
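Resazurin microtitre assay. Cultures were grown in Middlebrook 7H9 with 10% OADC and added to fresh medium in 96-well plates. Test compounds came from 2 mg/mL DMF stocks, with DMF-only controls. Plates were incubated 7 days at 37 °C, then resazurin was added and read after 1 h at 37 °C. MIC was the lowest concentration preventing the blue-to-pink change.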
In general terms: The colour change of resazurin is a common sign of viable cells or microbes.

Another test concerns Aspergillus flavus. Briefly: Antimicrobial activity against Aspergillus flavus after 3 to 4 days by serial plate dilution method. Summed up: (§1)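 Fungal MIC by serial plate dilution. Sabouraud agar (peptone, D-glucose, agar; pH 5.7) plates seeded with saline spore suspension, dried 1 h at 37 °C. Wells punched and filled with compound in DMSO; DMSO-only control. Triplicate plates held 3–4 days at 37 °C; inhibition zone diameter measured. Amphotericin B positive control. Tested range […] per mL.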

Test [2] deals with Mycolicibacterium fortuitum. Nature of the test: Antimicrobial activity against Mycobacterium fortuitum ATCC 19542 after 7 days by resazurin assay. To be noted: ATCC 19542, 168 h.
The test system of test [3] is Staphylococcus aureus. Nature of the test: Antimicrobial activity against Staphylococcus aureus ATCC 25923 after 16 to 18 hrs by […].
Test [4] concerns Mycobacterium tuberculosis. Briefly: Antimicrobial activity against Mycobacterium tuberculosis H37Rv ATCC 27294 at 1 to 100 ug/ml after 7 days by resazurin assay. Summed up:
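Preliminary screen at three concentrations (1, 10 and 100) by resazurin microtitre assay. Cultures were grown in Middlebrook 7H9 with 10% OADC, and compounds came from 2 mg/mL DMF stocks with DMF controls. Plates were incubated 7 days at 37 °C, and resazurin colour was read after 1 h. Inhibition was scored as no blue-to-pink change.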

The test system of test [5] is Mycolicibacterium smegmatis. Nature of the test: Antimicrobial activity against Mycobacterium smegmatis (MC2) ATCC 19420 after 7 days by resazurin assay. To be noted: (MC2) ATCC 19420, 168 h.
In another test the test system is Escherichia coli. Briefly: Antimicrobial activity against Escherichia coli ATCC 25922 after 16 to 18 hrs by […].
The subject of a further test is Rhizopus. Nature of the test: Antimicrobial activity against Rhizopus sp. after 3 to 4 days by serial plate dilution method. An outline of the steps: as §1
In test [6] the test system is Klebsiella pneumoniae. Nature of the test: Antimicrobial activity against Klebsiella pneumoniae ATCC 13883 after 16 to 18 hrs by serial plate dilution method. An outline of the steps:
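Bacterial MIC by serial dilution in Mueller-Hinton broth adjusted to pH 5.0 with phosphate buffer. Tubes inoculated with standardized bacterial suspension, incubated 16–18 h at 37 °C. MIC read as lowest concentration with no visible growth. Range […] per mL. DMSO as negative control, ciprofloxacin as positive control.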

For another test, the system named is Candida albicans. Briefly: Antimicrobial activity against Candida albicans after 3 to 4 days by serial plate dilution method. An outline of the steps: as §1
The subject of test [7] is Staphylococcus aureus. Briefly: Ratio of ciprofloxacin MIC to compound MIC for Staphylococcus aureus ATCC 25923.
Test [8] deals with Klebsiella pneumoniae. Nature of the test: Ratio of ciprofloxacin MIC to compound MIC for Klebsiella pneumoniae ATCC 13883.

Converted amounts (≈) assume the structure as drawn. Some results are limits rather than exact numbers.

Experimental findings from ChEMBL document CHEMBL3097988, “Synthesis and characterization of new N-(4-(4-chloro-1H-imidazol-1-yl)-3-methoxyphenyl)amide/sulfonamide derivatives as possible antimicrobial and antitubercular agents” (2014) are described below.

As for `COc1ccc(S(=O)(=O)Nc2ccc(-n3cnc(Cl)c3)c(OC)c2)cc1OC`, the MIC (in general, the smallest concentration in the dilution series that meets the test's criterion for growth inhibition) in [1] is 1.25 µg/mL (≈ 2.95 µM); against Aspergillus flavus, 256 µg/mL (≈ 604 µM); in [2], 1.25 µg/mL (≈ 2.95 µM); with Staphylococcus aureus [3], 256 µg/mL (≈ 604 µM); in test [5], 1.25 µg/mL (≈ 2.95 µM); against Escherichia coli, 128 µg/mL (≈ 302 µM). Further, the minimal inhibitory concentration (MIC) is 128 µg/mL (≈ 302 µM) in the test on Rhizopus, 256 µg/mL (≈ 604 µM) in the test with Klebsiella pneumoniae [6] and 128 µg/mL (≈ 302 µM) in the test with Candida albicans. Moreover, the “inhibition (INH)” value in test [4] was 90%.

Regarding `COc1cc(NS(=O)(=O)c2ccc([N+](=O)[O-])cc2)ccc1-n1cnc(Cl)c1`, the MIC in test [1] stood at 0.625 µg/mL (≈ 1.53 µM); against Aspergillus flavus, 128 µg/mL (≈ 313 µM); in [2], 1.25 µg/mL (≈ 3.06 µM); with Staphylococcus aureus [3] it was 128 µg/mL (≈ 313 µM); in test [5] it was 10 µg/mL (≈ 24.5 µM); in the test on Escherichia coli, 128 µg/mL (≈ 313 µM). The figures for the MIC with Rhizopus, in the test with Klebsiella pneumoniae [6] and in the test with Candida albicans were 64 µg/mL (≈ 157 µM), 64 µg/mL (≈ 157 µM) and 256 µg/mL (≈ 626 µM), respectively. For the same compound, the “inhibition (INH)” value in [4] came out at 90%.

Consider `COc1cc(NS(=O)(=O)Cc2cccc(C(F)(F)F)c2)ccc1-n1cnc(Cl)c1`, for which the MIC in [1] was 1.25 µg/mL (≈ 2.8 µM); against Aspergillus flavus, 32 µg/mL (≈ 71.8 µM); in test [2] it was 10 µg/mL (≈ 22.4 µM); in the test on Staphylococcus aureus [3], 4 µg/mL (≈ 8.97 µM); against Escherichia coli it was 64 µg/mL (≈ 144 µM); in the test with Rhizopus, 128 µg/mL (≈ 287 µM). In addition, the minimum inhibitory concentration (MIC) came to 4 µg/mL (≈ 8.97 µM) in the test with Klebsiella pneumoniae [6] and 64 µg/mL (≈ 144 µM) in the test with Candida albicans. In addition, the Ratio stood at 1 with Staphylococcus aureus [7] and 2 with Klebsiella pneumoniae [8]. Besides, the “inhibition (INH)” value in test [4] was determined as 90%.

`COc1cc(NS(=O)(=O)c2cc(F)cc(C(F)(F)F)c2)ccc1-n1cnc(Cl)c1`: the MIC in [1] stood at 0.625 µg/mL (≈ 1.39 µM); with Aspergillus flavus, 8 µg/mL (≈ 17.8 µM); in test [2], 10 µg/mL (≈ 22.2 µM); against Staphylococcus aureus [3], 4 µg/mL (≈ 8.89 µM); in test [5] it was 10 µg/mL (≈ 22.2 µM); in the test with Escherichia coli, 4 µg/mL (≈ 8.89 µM). The minimum inhibitory concentration (MIC) is 16 µg/mL (≈ 35.6 µM) against Rhizopus, 8 µg/mL (≈ 17.8 µM) in the test with Klebsiella pneumoniae [6] and 8 µg/mL (≈ 17.8 µM) with Candida albicans. Further, the Ratio with Staphylococcus aureus [7] and with Klebsiella pneumoniae [8] was 1 each time. Also, the “inhibition (INH)” value in [4] turned out to be 95%.

Turning to `COc1cc(NS(=O)(=O)c2ccc(C(F)(F)F)cc2)ccc1-n1cnc(Cl)c1`, the minimum inhibitory concentration (MIC) in test [1] worked out at 0.625 µg/mL (≈ 1.45 µM); against Aspergillus flavus, 16 µg/mL (≈ 37.1 µM); in test [2] it was 10 µg/mL (≈ 23.2 µM); with Staphylococcus aureus [3], 4 µg/mL (≈ 9.26 µM); in [5] it was 1.25 µg/mL (≈ 2.89 µM); against Escherichia coli, 16 µg/mL (≈ 37.1 µM). Besides, the MIC came out at 16 µg/mL (≈ 37.1 µM) against Rhizopus, 8 µg/mL (≈ 18.5 µM) against Klebsiella pneumoniae [6] and 8 µg/mL (≈ 18.5 µM) in the test on Candida albicans. The Ratio in the test on Staphylococcus aureus [7] and with Klebsiella pneumoniae [8] was 1 throughout. For the same compound, the “inhibition (INH)” value in test [4] amounted to 95%.

For the compound `COc1cc(NS(=O)(=O)c2c(F)ccc(C(F)(F)F)c2Cl)ccc1-n1cnc(Cl)c1`, the MIC in test [1] came out at 0.625 µg/mL (≈ 1.29 µM); in the test with Aspergillus flavus, 16 µg/mL (≈ 33 µM); in [2], 10 µg/mL (≈ 20.7 µM); with Staphylococcus aureus [3], 4 µg/mL (≈ 8.26 µM); in test [5] it was 1.25 µg/mL (≈ 2.58 µM); against Escherichia coli it was 4 µg/mL (≈ 8.26 µM). The values for the MIC with Rhizopus, with Klebsiella pneumoniae [6] and with Candida albicans were 16 µg/mL (≈ 33 µM), 8 µg/mL (≈ 16.5 µM) and 8 µg/mL (≈ 16.5 µM), respectively. Moreover, the Ratio with Staphylococcus aureus [7] and in the test on Klebsiella pneumoniae [8] was 1 each time. Besides, in [4], the “inhibition (INH)” value came out at 90%.

On to `COc1cc(NS(=O)(=O)c2cccs2)ccc1-n1cnc(Cl)c1`, for which the MIC stood at 1.25 µg/mL (≈ 3.38 µM) in [1]; 256 µg/mL (≈ 692 µM) against Aspergillus flavus; 1.25 µg/mL (≈ 3.38 µM) in test [2]; 128 µg/mL (≈ 346 µM) in the test with Staphylococcus aureus [3]; 1.25 µg/mL (≈ 3.38 µM) in test [5]; 64 µg/mL (≈ 173 µM) in the test on Escherichia coli. Also, the figures for the minimum inhibitory concentration (MIC) against Rhizopus, with Klebsiella pneumoniae [6] and against Candida albicans were 128 µg/mL (≈ 346 µM), 256 µg/mL (≈ 692 µM) and 64 µg/mL (≈ 173 µM), respectively. Further, the “inhibition (INH)” value in [4] was 90%.

Regarding `COc1cc(NC(=O)Cc2cccc(C(F)(F)F)c2)ccc1-n1cnc(Cl)c1`, the MIC was 2.5 µg/mL (≈ 6.1 µM) in test [1]; 256 µg/mL (≈ 625 µM) against Aspergillus flavus; 10 µg/mL (≈ 24.4 µM) in test [2]; 128 µg/mL (≈ 312 µM) against Staphylococcus aureus [3]; 10 µg/mL (≈ 24.4 µM) in test [5]; 256 µg/mL (≈ 625 µM) in the test on Escherichia coli. Moreover, the minimum inhibitory concentration (MIC) was > 256 µg/mL against Rhizopus, 64 µg/mL (≈ 156 µM) with Klebsiella pneumoniae [6] and 128 µg/mL (≈ 312 µM) in the test with Candida albicans. The “inhibition (INH)” value in [4] is <90%.

On to `COc1cc(NC(=O)c2ccc(C(F)(F)F)cc2)ccc1-n1cnc(Cl)c1`, for which the MIC in test [1] was 1.25 µg/mL (≈ 3.16 µM); in the test with Aspergillus flavus, 128 µg/mL (≈ 323 µM); in test [2], 1.25 µg/mL (≈ 3.16 µM); against Staphylococcus aureus [3], 128 µg/mL (≈ 323 µM); in test [5] it was 2.5 µg/mL (≈ 6.32 µM); in the test on Escherichia coli, 64 µg/mL (≈ 162 µM). Also, the minimal inhibitory concentration (MIC) in the test with Rhizopus was 64 µg/mL (≈ 162 µM); in the test with Klebsiella pneumoniae [6] it was 64 µg/mL (≈ 162 µM); against Candida albicans, 32 µg/mL (≈ 80.9 µM). For the same compound, the “inhibition (INH)” value in test [4] is 90%.

As to `COc1cc(NC(=O)c2cccc([N+](=O)[O-])c2Cl)ccc1-n1cnc(Cl)c1`, the MIC is 1.25 µg/mL (≈ 3.07 µM) in test [1]; 256 µg/mL (≈ 629 µM) against Aspergillus flavus; 1.25 µg/mL (≈ 3.07 µM) in [2]; 128 µg/mL (≈ 314 µM) in the test with Staphylococcus aureus [3]; 1.25 µg/mL (≈ 3.07 µM) in test [5]; > 256 µg/mL in the test with Escherichia coli. Further, the figures for the MIC in the test with Rhizopus, in the test with Klebsiella pneumoniae [6] and in the test with Candida albicans were > 256 µg/mL, 128 µg/mL (≈ 314 µM) and 128 µg/mL (≈ 314 µM), respectively. For the same compound, the “inhibition (INH)” value in [4] was 90%.

As for `COc1cc(NC(=O)c2cccs2)ccc1-n1cnc(Cl)c1`, the MIC in [1] was 5 µg/mL (≈ 15 µM); with Aspergillus flavus it was 64 µg/mL (≈ 192 µM); in test [2], 2.5 µg/mL (≈ 7.49 µM); in the test with Staphylococcus aureus [3], 128 µg/mL (≈ 383 µM); in test [5] it was 1.25 µg/mL (≈ 3.74 µM); in the test with Escherichia coli, 128 µg/mL (≈ 383 µM). Further, the MIC was 32 µg/mL (≈ 95.9 µM) in the test on Rhizopus, 64 µg/mL (≈ 192 µM) with Klebsiella pneumoniae [6] and 256 µg/mL (≈ 767 µM) against Candida albicans. The “inhibition (INH)” value in test [4] amounted to 90%.
